This note sets out measurements from ChEMBL document CHEMBL4373685, “High affinity rigidified AT2 receptor ligands with indane scaffolds” (Medchemcomm, 2019).

Activity calls are given as the source filed them. The rule behind the calls is not given here.

Assay [1] can be described thus: Displacement of [125I]-Ang2 from AT2 receptor in porcine uterine myometrial membranes after 1.5 hrs by gamma scintillation gamma scintillation counting analysis. On the set-up: species or system Sus scrofa. Put shortly:
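Pig uterine myometrial membranes (10 mg original tissue per tube) with 1 μM losartan to block AT1. Incubated 25 °C for 1.5 h, then filtered and counted by γ-counter. Nonspecific binding with 1 μM Ang II.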

For assay [2], the system named is NG108-15. Description: Agonist activity at AT2 receptor in mouse/rat NG108-15 cells assessed as neurite growth at 10 nM after 3 days in presence of PD123319 by phase contrast microscopic analysis. It counts as cell-based. Put shortly:
(§1)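 NG108-15 neuroblastoma x glioma cells, passages 18–25, in DMEM with 10% FBS and HAT at 37 °C, 7% CO2. Seeded at 3.6 × 10^4 cells per 35 mm dish. Dosed once daily for 3 days starting 24 h after plating; where used, 10 μM PD 123319 was added 30 min before compound. On day 4, phase-contrast micrographs were taken. Cells with a neurite longer than the cell body were scored as % of at least 400 cells. Three independent experiments in duplicate, two-way ANOVA.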

In assay [3] the test system is NG108-15. Description: Agonist activity at AT2 receptor in mouse/rat NG108-15 cells assessed as neurite growth at 10 nM after 3 days by phase contrast microscopic analysis. The format is cell-based. Put shortly:
as §1

Assay [4] has as its system NG108-15. Description: Antagonist activity at AT2 receptor in mouse/rat NG108-15 cells assessed as inhibition of angiotensin-2 induced neurite growth at 100 nM after 3 days in presence of angiotensin-2 by phase contrast microscopic analysis. It counts as cell-based. Put shortly: (§2)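 NG108-15 cells seeded at 3.6 × 10^4 per 35 mm dish. Compound given once daily for 3 days, starting 24 h after plating, 30 min before 100 nM Ang II. On day 4, phase-contrast micrographs were taken. Cells bearing a neurite longer than the cell body were counted as % of at least 400 cells. Three independent experiments in duplicate, two-way ANOVA.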

For assay [5], the system named is NG108-15. Put plainly: Antagonist activity at AT2 receptor in mouse/rat NG108-15 cells assessed as inhibition of angiotensin-2 induced neurite growth at 10 nM after 3 days in presence of angiotensin-2 by phase contrast microscopic analysis. The format is cell-based. In outline:
as §2

Turning to `CCCCOC(=O)NS(=O)(=O)c1ccc2c(c1-c1ccc(Cn3ccnc3)cc1)CCC2C(C)C` (single isomer, unassigned; (+)) [listing 1 of 2 here], affinity in assay [1] was put at a Ki of 2.8 nM.

The molecule `CCCCOC(=O)NS(=O)(=O)c1cc2c(cc1-c1cccc(Cn3ccnc3)c1)CCC2C(C)C` (single isomer, unassigned; (+)) [listing 1 of 2 here] registered a Ki in assay [1] of 3.2 nM.

In assay [1], `CCCCOC(=O)NS(=O)(=O)c1cc2c(cc1-c1ccc(Cn3ccnc3)cc1)CCC2C(C)C` (single isomer, unassigned; (+)) [listing 1 of 2 here] registered an inhibition constant (Ki) of 2.2 nM.

Turning to `CCCCOC(=O)NS(=O)(=O)c1cc2c(cc1-c1ccc(Cn3ccnc3)cc1)CCC2C(C)C` (single isomer, unassigned; (+)) [listing 2 of 2 here], the result in the assay with NG108-15 [2] was inactive. Moreover, in the assay on NG108-15 [3], the result was Active.

As to `CCCCOC(=O)NS(=O)(=O)c1cc2c(cc1-c1cccc(Cn3ccnc3)c1)CCC2C(C)C` (single isomer, unassigned; (+)) [listing 2 of 2 here], the inhibition result with NG108-15 [4] and in the assay with NG108-15 [5] was “Active” each time.

For `CCCCOC(=O)NS(=O)(=O)c1ccc2c(c1-c1ccc(Cn3ccnc3)cc1)CCC2C(C)C` (single isomer, unassigned; (+)) [listing 2 of 2 here], the inhibition result in the assay on NG108-15 [4] and with NG108-15 [5] was “Active” each time.

As for `CCCCOC(=O)NS(=O)(=O)c1ccc2c(c1-c1ccc(Cn3ccnc3)cc1)CCC2C(C)C` (single isomer, unassigned; (-)) [listing 1 of 2 here], the Ki in assay [1] was 127 nM.

`CCCCOC(=O)NS(=O)(=O)c1ccc2c(c1-c1cccc(Cn3ccnc3)c1)CCC2C(C)C` (single isomer, unassigned; (-)) [listing 1 of 2 here] registered a Ki in assay [1] of 223 nM.

As for `CCCCOC(=O)NS(=O)(=O)c1cc2c(cc1-c1cccc(Cn3ccnc3)c1)CCC2C(C)C` (single isomer, unassigned; (-)) [listing 1 of 2 here], the affinity in assay [1], expressed as Ki, was 7 nM.

For the molecule `CCCCOC(=O)NS(=O)(=O)c1cc2c(cc1-c1ccc(Cn3ccnc3)cc1)CCC2C(C)C` (single isomer, unassigned; (-)) [listing 1 of 2 here], the affinity in assay [1] corresponds to a Ki of 5.9 nM.

In the case of `CCCCOC(=O)NS(=O)(=O)c1cc2c(cc1-c1ccc(Cn3ccnc3)cc1)CCC2C(C)C` (single isomer, unassigned; (-)) [listing 2 of 2 here], the outcome with NG108-15 [2] was inactive. Also, the outcome with NG108-15 [3] was Active.

With `CCCCOC(=O)NS(=O)(=O)c1cc2c(cc1-c1cccc(Cn3ccnc3)c1)CCC2C(C)C` (single isomer, unassigned; (-)) [listing 2 of 2 here], in the assay on NG108-15 [2], the outcome was inactive. In addition, in the assay on NG108-15 [3], the outcome was Active.

Turning to `CCCCOC(=O)NS(=O)(=O)c1ccc2c(c1-c1ccc(Cn3ccnc3)cc1)CCC2C(C)C` (single isomer, unassigned; (-)) [listing 2 of 2 here], the result with NG108-15 [2] was inactive. Moreover, in the assay on NG108-15 [3], the result was Active.

With `CCCCOC(=O)NS(=O)(=O)c1ccc2c(c1-c1cccc(Cn3ccnc3)c1)CCC2C(C)C` (single isomer, unassigned; (-)) [listing 2 of 2 here], the inhibition result in the assay on NG108-15 [4] and in the assay with NG108-15 [5] was “Active” each time.

`CCCCOC(=O)NS(=O)(=O)c1ccc2c(c1-c1cccc(Cn3ccnc3)c1)CCC2C(C)C` (stereo in doubt; 8b) [listing 1 of 2 here] yielded a Ki in assay [1] of 53.5 nM.

As to `CCCCOC(=O)NS(=O)(=O)c1ccc2c(c1-c1cccc(Cn3ccnc3)c1)CCC2C(C)C` (stereo in doubt; 8b) [listing 2 of 2 here], the inhibition result with NG108-15 [4] and in the assay with NG108-15 [5] was “Active” throughout.
